Active and inactive are the calls of the source. No cut-off for these calls is given here.
Tests used:
Trypanosoma cruzi [1] = test: Antitrypanosomal activity against Trypanosoma cruzi Tulahuen CL2 amastigotes infected in human MRC5 SV2 cells incubated for 7 days by chlorophenol red beta-D-galactopyranoside substrate based spectrophotometric assay; format: functional, organism-based; details: Tulahuen CL2, MRC-5 SV2, 168 h
How it was run: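 Intracellular amastigotes of β-galactosidase-expressing Tulahuen strain grown in MRC-5 fibroblast host cells. EC50 in μM given as mean and SEM of two or three independent experiments; some values come from a single determination.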

Trypanosoma cruzi [2] = test: (§1) In vivo antitrypanosomal activity against Trypanosoma cruzi Y trypomastigotes infected in Swiss mouse assessed as reduction in parasitemia at 100 mg/kg, po administered once daily via gavage for 5 days starting from 5 days post-infection and measured 8 days post-infection by light microscopic method relative to control; format: functional; set-up: scale not given: the % may be the effect or the level left
How it was run: (§2)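 Male Swiss Webster mice (18-20 g, 4-5 weeks) infected i.p. with 10⁴ Y-strain bloodstream trypomastigotes; six per group. Oral gavage from 5 dpi for 5 consecutive days: test compound at 25 mg/kg b.i.d. (2.0 mg/mL in 10% EtOH, 0.1 M citrate pH 3.02), benznidazole at 100 mg/kg s.i.d. Parasites counted in 5 μL tail blood to 30 dpi; mortality followed daily to 40 dpi.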

Trypanosoma cruzi [3] = test: as §1, with “up to 30” for “8”; format: functional; set-up: scale not given: the % may be the effect or the level left; how it was run: as §2
Trypanosoma cruzi [4] = test: In vivo antitrypanosomal activity against Trypanosoma cruzi Y trypomastigotes infected in Swiss mouse assessed as mouse survival at 100 mg/kg, po administered once daily via gavage for 5 days starting from 5 days post-infection and measured daily up to 40 days post-infection; format: functional, organism-based; how it was run: as §2
[5] = Toxicity in Swiss Webster mouse infected with Trypanosoma cruzi Y trypomastigotes assessed as body weight loss at 100 mg/kg, po administered once daily via gavage for 5 days starting from 5 days post-infection and measured daily up to 40 days post-infection; format: organism-based; details: in vivo
How it was run: (§3)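 Male Swiss Webster mice were infected i.p. with 10⁴ Y-strain trypomastigotes and treated by oral gavage for 5 days from 5 dpi. Regimens were 25 mg/kg b.i.d. (10% EtOH/citrate vehicle) or benznidazole 100 mg/kg s.i.d. Body weight and visual clinical signs were monitored, with daily mortality checks up to 40 dpi. There were six mice per group.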

[6] = Toxicity in Swiss Webster mouse infected with Trypanosoma cruzi Y trypomastigotes assessed as appearance of clinical symptoms at 100 mg/kg, po administered once daily via gavage for 5 days starting from 5 days post-infection and measured daily up to 40 days post-infection; format: organism-based; details: in vivo; how it was run: as §3
Trypanosoma cruzi [7] = test: (§4) In vivo antitrypanosomal activity against Trypanosoma cruzi Y trypomastigotes infected in Swiss mouse assessed as reduction in parasitemia at 100 mg/kg, po administered once daily for 5 days with 2 days interval for 3 cycles and measured 9 days post-infection by light microscopy; format: functional, organism-based
How it was run: (§5)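 Male Swiss Webster mice infected i.p. with 10⁴ Y-strain bloodstream trypomastigotes; six per group. Oral gavage from 5 dpi for 15 days (three 5-day rounds, 2 days off): test compound 25 mg/kg b.i.d., benznidazole 100 mg/kg s.i.d. Parasites counted in 5 μL tail blood to 30 dpi; mortality followed to 53 dpi.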

Trypanosoma cruzi [8] = test: as §4, with “up to 30” for “9”, “microscopy relative to control” for “microscopy”; format: functional, organism-based; how it was run: as §5
Trypanosoma cruzi [9] = test: In vivo antitrypanosomal activity against Trypanosoma cruzi Y trypomastigotes infected in Swiss mouse assessed as mouse survival at 100 mg/kg, po administered once daily for 5 days with 2 days interval for 3 cycles and measured […]; format: functional, organism-based; how it was run: as §5
[10] = Toxicity in Swiss Webster mouse infected with Trypanosoma cruzi Y trypomastigotes assessed as body weight loss at 100 mg/kg, po administered once daily for 5 days with 2 days interval for 3 cycles; format: organism-based; details: in vivo
How it was run: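 Y-strain-infected male Swiss Webster mice were dosed orally for 15 days (three rounds of 5 days, 2 drug-free days between) starting at 5 dpi. Regimens were 25 mg/kg b.i.d. or benznidazole 100 mg/kg s.i.d. Weight loss was recorded as a sign of toxicity, with mortality checked daily up to 53 dpi. There were six mice per group.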

Trypanosoma cruzi [11] = test: Antitrypanosomal activity against bloodstream form of Trypanosoma cruzi Y trypomastigotes measured after 24 hrs by Neubauer chamber-based light microscopic analysis; format: functional, organism-based
[12] = Cytotoxicity against Swiss mouse primary cardiac cells assessed as reduction in cell viability incubated for 24 hrs by PrestoBlue dye based colorimetry
L929 = test: Cytotoxicity against mouse L929 cells assessed as reduction in cell viability; format: cell-based
Trypanosoma cruzi [13] = test: Antitrypanosomal activity against Trypanosoma cruzi Y amastigotes infected in Swiss mouse primary cardiac cells incubated for 168 hrs with media replenishment for every 48 hrs followed by compound washout and measured after 168 hrs by light microscopic method; format: functional, organism-based
How it was run: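 Cardiac cells plated 24 h, then infected 24 h at 37 °C with Y-strain bloodstream trypomastigotes (parasite:host 10:1) and washed. Serial dilutions (up to 5 µM) for 168 h at 37 °C, drug medium renewed every 48 h. PBS rinse, 168 h drug-free. Giemsa-stained; infected cells and parasites per cell scored in 200 cells. EC50 from infection-index inhibition; two experiments, duplicate.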

Trypanosoma cruzi [14] = test: In vivo antitrypanosomal activity against Trypanosoma cruzi Y trypomastigotes infected in Swiss mouse assessed as reduction in parasitemia at 100 mg/kg, po administered once daily via gavage for 5 days starting from 5 days post-infection in presence of cyclophosphamide by light microscopic method; format: functional, organism-based
Trypanosoma cruzi [15] = test: In vivo antitrypanosomal activity against Trypanosoma cruzi Y trypomastigotes infected in Swiss mouse assessed as reduction in parasitemia at 100 mg/kg, po administered once daily for 5 days with 2 days interval for 3 cycles in presence of cyclophosphamide by light microscopy; format: functional, organism-based
[16] = Cytotoxicity against human MRC5 SV2 cells assessed as reduction in cell viability incubated for 3 days by resazurin dye based assay; details: MRC-5 SV2, 72 h
[17] = Selectivity index, ratio for EC50 for human MRC5 SV2 cells to EC50 for Trypanosoma cruzi Tulahuen CL2 amastigotes infected in human MRC5 SV2 cells; format: toxicity, cell-based; details: read-out: Ratio EC50

Compound | EC50 (Trypanosoma cruzi [1]) | EC50 [16] | selectivity ratio [17] | other results
O=C(Cn1ccnc1[N+](=O)[O-])NCc1ccccc1 [BENZNIDAZOLE] | 2.36 µM | – | – | Activity (Trypanosoma cruzi [2]): 100%; Activity (Trypanosoma cruzi [3]): 100%; Activity (Trypanosoma cruzi [4]): Active; Activity [5]: Non-Toxic; Activity [6]: Non-Toxic; Activity (Trypanosoma cruzi [7]): Active; Activity (Trypanosoma cruzi [8]): Active; Activity (Trypanosoma cruzi [9]): inactive; Activity [10]: Non-Toxic; EC50 (Trypanosoma cruzi [11]): 5.7 µM; EC50 [12]: > 400 µM; EC50 (L929): > 200 µM; EC50 (Trypanosoma cruzi [13]): 2700 nM; Activity (Trypanosoma cruzi [14]): inactive; Activity (Trypanosoma cruzi [15]): inactive
Nc1ccnc2c1c(-c1cccs1)cn2[C@@H]1O[C@H](CO)[C@@H](O)[C@H]1O | 36.9 µM | > 64 µM | > 1.7 | –
Cc1cn([C@@H]2O[C@H](CO)[C@@H](O)[C@H]2O)c2nccc(N)c12 | 1.14 µM | 51.6 µM | 45 | EC50 (Trypanosoma cruzi [11]): > 50 µM; EC50 (L929): > 200 µM
Nc1ccnc2c1c(F)cn2[C@@H]1O[C@H](CO)[C@@H](O)[C@H]1O | 8.8 µM | > 64 µM | > 7.3 | –
Nc1ccnc2c1c(-c1ccccn1)cn2[C@@H]1O[C@H](CO)[C@@H](O)[C@H]1O | > 64 µM | > 64 µM | – | –
Nc1ccnc2[nH]cc(I)c12 | > 64 µM | > 64 µM | – | –
OC[C@H]1O[C@@H](n2cc(I)c3c(Cl)ccnc32)[C@H](O)[C@@H]1O | 2.14 µM | 2.18 µM | 1 | –
Nc1ccnc2c1c(C#Cc1ccccc1)cn2[C@@H]1O[C@H](CO)[C@@H](O)[C@H]1O | > 64 µM | > 64 µM | – | –
Nc1ccnc2c1c([N+](=O)[O-])cn2[C@@H]1O[C@H](CO)[C@@H](O)[C@H]1O | 47.7 µM | > 64 µM | > 1.3 | –
Nc1ccnc2c1c(Br)cn2[C@@H]1O[C@H](CO)[C@@H](O)[C@H]1O | 0.2 µM | > 64 µM | > 320 | –
Nc1ccnc2c1c(/C=C/c1ccccc1)cn2[C@@H]1O[C@H](CO)[C@@H](O)[C@H]1O | > 64 µM | > 64 µM | – | –
CCc1cn([C@@H]2O[C@H](CO)[C@@H](O)[C@H]2O)c2nccc(N)c12 | > 64 µM | > 64 µM | – | –
C=Cc1cn([C@@H]2O[C@H](CO)[C@@H](O)[C@H]2O)c2nccc(N)c12 | 0.81 µM | > 64 µM | > 79 | EC50 (Trypanosoma cruzi [11]): > 50 µM; EC50 (L929): > 200 µM
Nc1ccnc2c1c(Cl)cn2[C@@H]1O[C@H](CO)[C@@H](O)[C@H]1O | 0.19 µM | > 64 µM | > 337 | EC50 (Trypanosoma cruzi [11]): > 50 µM; EC50 [12]: > 400 µM; EC50 (L929): > 200 µM
Nc1ccnc2c1c(C(F)(F)F)cn2[C@@H]1O[C@H](CO)[C@@H](O)[C@H]1O | 1.56 µM | 0.73 µM | 0.47 | –
N#Cc1cn([C@@H]2O[C@H](CO)[C@@H](O)[C@H]2O)c2nccc(N)c12 | 4 µM | 18.5 µM | 4.6 | –
Nc1ccnc2c1c(C1CCCCC1)cn2[C@@H]1O[C@H](CO)[C@@H](O)[C@H]1O | > 64 µM | > 64 µM | – | –
Nc1ncnc2c1c(I)cn2[C@@H]1O[C@H](CO)[C@@H](O)[C@H]1O [IODOTUBERCIDIN] | 0.8 µM | 5.35 µM | 6.7 | –
C[C@H]1O[C@@H](n2cc(I)c3c(N)ccnc32)[C@H](O)[C@@H]1O | > 64 µM | > 64 µM | – | –
Cc1ccnc2c1c(I)cn2[C@@H]1O[C@H](CO)[C@@H](O)[C@H]1O | 7.98 µM | 2.29 µM | 0.29 | –
Nc1ccnc2c1ccn2[C@@H]1O[C@H](CO)[C@@H](O)[C@H]1O | 2.27 µM | 17.9 µM | 7.9 | –
Nc1ccnc2c1c(I)cn2[C@H]1C[C@H](O)[C@@H](CO)O1 | > 64 µM | > 64 µM | – | –
OC[C@H]1O[C@@H](n2cc(I)c3cccnc32)[C@H](O)[C@@H]1O | 1.75 µM | 52.9 µM | > 30 | EC50 (Trypanosoma cruzi [11]): 36.3 µM; EC50 (L929): > 200 µM
Nc1ccnc2c1c(-c1ccccc1)cn2[C@@H]1O[C@H](CO)[C@@H](O)[C@H]1O | > 64 µM | > 64 µM | – | –
Nc1ccnc2c1c(C1=CCCCC1)cn2[C@@H]1O[C@H](CO)[C@@H](O)[C@H]1O | > 64 µM | > 64 µM | – | –
Nc1ccnc2c1c(I)cn2[C@@H]1O[C@H](CO)C[C@H]1O | > 64 µM | > 64 µM | – | –
Nc1ccnc2c1c(-c1ccc(Cl)cc1)cn2[C@@H]1O[C@H](CO)[C@@H](O)[C@H]1O | > 64 µM | > 64 µM | – | –
C#Cc1cn([C@@H]2O[C@H](CO)[C@@H](O)[C@H]2O)c2nccc(N)c12 | 0.08 µM | 59 µM | 730 | EC50 (Trypanosoma cruzi [11]): 40.5 µM; EC50 (L929): > 200 µM

Source: ChEMBL document CHEMBL4414577, “Discovery of Pyrrolo[2,3-b]pyridine (1,7-Dideazapurine) Nucleoside Analogues as Anti-Trypanosoma cruzi Agents” (J Med Chem, 2019)
